For data set [1], the system named is Human betaherpesvirus 5. The experiment in a line: Antiviral activity against ganciclovir-resistant HCMV3 isolate replication in HFF cells by plaque reduction assay. Format: functional, organism-based. To be noted: Human betaherpesvirus 5, HFF. In a few lines: (§1)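 Plaque reduction run as a modified, simplified micro-culture, cell-associated immediate-early assay on human foreskin fibroblast monolayers (passage 15–30) in MEM with 10% FCS. Drug was diluted in MEM–10% FCS from a 100 mM PBS stock. IC50 came from Probit analysis. Strain HCMV-3res carries the UL97 C603W mutation. U405 is a clinical isolate from a pediatric stem cell transplant recipient.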
(Plaques are areas of infected cells; plaque reduction assays count them against a control.)

For data set [2], the system named is Human alphaherpesvirus 1. The experiment in a line: Antiviral activity against acyclovir-resistant HSV1 KOS-M isolate replication in african green monkey Vero cells by plaque reduction assay. Format: functional, organism-based. To be noted: Human alphaherpesvirus 1, Vero. In short, it runs like this:
(§2)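 HSV-1 was grown and assayed by plaque reduction in Vero cell monolayers in MEM with 10% FCS. Drug was diluted in MEM–10% FCS from a 100 mM PBS stock, and IC50 was read from the plaque counts. KOS-M was derived from KOS by 3 weeks of passage in 13 μM ACV.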

In data set [3] the test system is Human immunodeficiency virus 1. The experiment in a line: Antiviral activity against HIV1 infected in human CEM-SS cells assessed as inhibition of virus-induced cytopathic effect by plaque reduction assay. Format: functional, organism-based. As to conditions: Human immunodeficiency virus 1, CEM-SS. In short, it runs like this: (§3)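 Run at the National Cancer Institute (USA). The assay rests on HIV killing T4 lymphocytes. EC50 is the concentration protecting against virus cytopathic effect, and IC50 is 50% inhibition of cell growth. The therapeutic index is TI50 = IC50/EC50.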

In a further data set the test system is CEM-SS. The experiment in a line: Growth inhibition of human CEM-SS cells. It counts as cell-based. In a few lines: as §3
The test system of data set [4] is Human alphaherpesvirus 1. The experiment in a line: Antiviral activity against acyclovir-resistant HSV1 K143 isolate replication in african green monkey Vero cells by plaque reduction assay. Format: functional, organism-based. To be noted: Human alphaherpesvirus 1, Vero. In short, it runs like this: as §2
For data set [5], the system named is Human alphaherpesvirus 1. As to the kind of experiment: Antiviral activity against acyclovir-sensitive HSV1 K161 isolate replication in african green monkey Vero cells by plaque reduction assay. It counts as functional, organism-based. As to conditions: Human alphaherpesvirus 1, Vero. In short, it runs like this: as §2
Data set [6] deals with Human betaherpesvirus 5. The experiment in a line: Antiviral activity against ganciclovir-sensitive HCMV1 isolate replication in HFF cells by plaque reduction assay. Format: functional, organism-based. As to conditions: Human betaherpesvirus 5, HFF. In short, it runs like this:
as §1

Data set [7] concerns Human betaherpesvirus 5. As to the kind of experiment: Antiviral activity against ganciclovir-resistant HCMV U405 isolate replication in HFF cells by plaque reduction assay. To be noted: Human betaherpesvirus 5, HFF. Format: functional, organism-based. In short, it runs like this: as §1
Data set [8] can be described thus: Therapeutic index, IC50 for human CEM-SS cells to EC50 for HIV1. Format: cell-based. As to conditions: read-out: Ratio IC50/EC50. In a few lines: as §3
For data set [9], the system named is Human alphaherpesvirus 1. As to the kind of experiment: Antiviral activity against acyclovir-sensitive HSV1 L177 isolate replication in african green monkey Vero cells by plaque reduction assay. As to conditions: Human alphaherpesvirus 1, Vero. Format: functional, organism-based. In a few lines:
as §2

Data set [10] deals with Human alphaherpesvirus 1. The experiment in a line: Antiviral activity against acyclovir-sensitive HSV1 KOS isolate replication in african green monkey Vero cells by plaque reduction assay. Format: functional, organism-based. As to conditions: Human alphaherpesvirus 1, Vero. In a few lines: as §2
Data set [11] relates to Human alphaherpesvirus 1. As to the kind of experiment: Antiviral activity against acyclovir-resistant HSV1 L182 isolate replication in african green monkey Vero cells by plaque reduction assay. Format: functional, organism-based. To be noted: Human alphaherpesvirus 1, Vero. In a few lines:
as §2

pEC50, pIC50: −log10 of the molar value.

As a reminder, the pIC50 is the negative decadic logarithm of the IC50, by convention in mol/L. A word on the pEC50: it is the EC50 on a negative log10 scale, so that one unit is a factor of ten. With `CCCCCCCCCCCCCCCCCCOC[C@H](COP(=O)(O)C(=O)O)OP(=O)(O)OC[C@H]1O[C@@H](n2cc(C)c(=O)[nH]c2=O)C[C@@H]1N=[N+]=[N-]`, the pIC50 in the data set on Human betaherpesvirus 5 [1] is 5.93; with Human alphaherpesvirus 1 [2] it was 5.47; in the data set on CEM-SS, 4.03; in the data set on Human alphaherpesvirus 1 [4], 5.34; in the data set on Human alphaherpesvirus 1 [5], 5.64; with Human betaherpesvirus 5 [6] it was 5.56. Besides, the pIC50 is 5.37 with Human betaherpesvirus 5 [7], 5.72 in the data set on Human alphaherpesvirus 1 [9], 5.40 in the data set on Human alphaherpesvirus 1 [10] and 5.73 in the data set on Human alphaherpesvirus 1 [11]. Further, the pEC50 in [3] is 6.77. Further, the selectivity ratio in data set [8] is 454.
With `Nc1nc2c(ncn2COC(CO)CO)c(=O)[nH]1` [GANCICLOVIR], the pIC50 is 4.79 in the data set with Human betaherpesvirus 5 [1] and 5.49 in the data set with Human betaherpesvirus 5 [6].
As for `Nc1nc2c(ncn2COCCO)c(=O)[nH]1` [ACYCLOVIR], the pIC50 was 4.51 with Human alphaherpesvirus 1 [2]; 4.12 in the data set on Human alphaherpesvirus 1 [4]; 6.24 with Human alphaherpesvirus 1 [5]; 6.49 in the data set on Human alphaherpesvirus 1 [9]; 5.52 with Human alphaherpesvirus 1 [10]; 5.02 with Human alphaherpesvirus 1 [11].
As to `O=C(O)P(=O)(O)O` [FOSCARNET], the pIC50 with Human betaherpesvirus 5 [1] is 4.17; in the data set with Human alphaherpesvirus 1 [2], 3.95; in the data set on Human betaherpesvirus 5 [7], 3.40; with Human alphaherpesvirus 1 [9] it was 4.19; in the data set on Human alphaherpesvirus 1 [10], 3.90; in the data set on Human alphaherpesvirus 1 [11] it was 4.34.

For the origin of these results see ChEMBL document CHEMBL1139254, “Synthesis and in vitro activities of a new antiviral duplex drug linking Zidovudine (AZT) and Foscarnet (PFA) via an octadecylglycerol residue” (Bioorg Med Chem, 2009).
